Reference: the EternaBench riboswitch data

Tested on: MS2 coat protein
Assay: apparent Kd, MS2 coat protein; higher = weaker binding; RNA-MaP array; FMN 200 µM where present
In short: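 In 100 mM Tris-HCl pH 7.5, 80 mM KCl, 4 mM MgCl2, BSA, DTT, yeast tRNA and Tween-20, SNAP-549-labelled MS2 coat protein was titrated from 0.7 or 1.5 nM, doubling to 3 µM, over designs transcribed by stalled E. coli RNA polymerase on Illumina sequencing-chip clusters. This was done first without ligand, then with ligand held constant. After green signal was normalised to red-channel RNA signal and control-cluster median Fmax, the apparent Kd was taken as the median of filtered per-cluster binding-curve fits.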

[1] = designed as: OFF switch for flavin mononucleotide, no ligand
[2] = ligand present: flavin mononucleotide, designed as: OFF switch for flavin mononucleotide
[3] = designed as: ON switch for flavin mononucleotide, no ligand
[4] = ligand present: flavin mononucleotide, designed as: ON switch for flavin mononucleotide

| Sequence | apparent Kd [1] [nM] | apparent Kd [2] [nM] | apparent Kd [3] [nM] | apparent Kd [4] [nM] |
| --- | --- | --- | --- | --- |
| UCACAGUGUCGUUAUCCGUAGCGAACAUGAGGAUCACCCAUGUAGGAUAUGUUAUUAAACUAAUAACAGAAGGACGUUGGUCUC | 83.2 | 530 | – | – |
| GUCAGCUCGUCAGGAUAUACAUGAUAGAUCGAUUAAUUAAUUAAUUUAACAUGAGGAUCACCCAUGUAGAAGGGACGAGCUGAC | 80.1 | 71.9 | – | – |
| UGUCGGAGCAGAGGAUAUUACAUGAGGAUCACCCAUGUAUGAACCCAUAGCUGGAAACAGCAAUGUAAGAAGGCUGCUCCGACA | 8.97 | 82.4 | – | – |
| CUCAUGUUAGGAUAUGCGCUCAACGUAGUGGUCGAGCUCUAGCAGAAGGAACAUGAGGAUCACCCAUGUUUGCA | 58.1 | 26.8 | – | – |
| UCAAGUAUGUAGGAUAUCGAUGUCUACGGACAUCGAGAAGGACGUACAUGAGGAUCACCCAUGUAACUUGCAUG | 464 | 188 | – | – |
| CUUUUGUGAGGAUAUCAGUAGUAAUACAAUAGUAUUACUAUUGAGAAGGCACAUGAGGAUCACCCAUGUUCCUC | 39.4 | 156 | – | – |
| CUGCUCCGUGUAGGAUAUGCAUACUCCCACUAUGCAGAAGGACAUGAGGAUCACCCAUGUAUGUUAUUAUCACGUGUAGCGUAC | 28.7 | 72.9 | – | – |
| ACAUGAGGAUCACCCAUGUAUACAUAGGAUAUUGGUGAUCAGGGAUGUUUUACAGGAUAUGUCUGCGAGAAGGAUGCAAGUUGU | – | – | 360 | 70.4 |
| UUACUAUUACAGAAGGCUAAAUAAUAUAUAAAUGGAGGAUAUGUAACAUGAGGAUCACCCAUGUUUCACCCACAUGAGGAUCAC | 8.45 | 23.8 | – | – |
| UAGAUGGGAGGAUAUACAUAGAUACAGAUUCAUGUAGUGCUACAUGAGGAUCACCCAUGUAGAAGGCCCGUCUU | 33 | 355 | – | – |
| AUCAGCUCGUCAGGAUAUACGUCACUGCUUCGGCAGUGUGGUAAGAUCACAUGAGGAUCACCCAUGUAGAAGGGACGAGCUGAA | 13.3 | 259 | – | – |
| GAGUGAUUAGGAUAUACAUGAGGAUCACCCAUGUGCUUCAGCUAGGAGACUAGCAUUGGUAGAAGGAAUUACUC | 16.3 | 57.1 | – | – |
| CUGAGCCUAGGAUAUACUGGCUGUAAGCUUGAUGCCUGCACACAUGAGGAUCACCCAUGUAGAAGGAGGCCAGG | 17.2 | 21.1 | – | – |
| GCAGCACUGUAGAACAUGAGGAUCACCCAUGUCGAUUGUUAUGAGGAUAUGCAUCGUAUGAAGAUGCAGAAGGCAUUGUGCUGC | – | – | 5.59 | 5.16 |
| GACCAGGCAGGAUAUACAUGAGGAUCACCCAUGUGUCUGCGUUGGGCACGUGAACACGGUAGAAGGGCCUUGAC | 12.2 | 22.9 | – | – |
| GGUCCAUCAUGAGGAUAUGGCACCUUAUUGGUGCCAGAAGGCAUGUCUUUAGACAUGAGGAUCACCCAUGUAAUAAAUUGGACC | – | – | 1150 | 76.5 |
| ACAUUGCGAGGAUAUACAUGAGGAUCACCCAUGUGGUAGUAGAUACGGUAGGGCUAGUGUAGAAGGUGUCAUGG | 137 | 131 | – | – |
| CGCUCAAUUCAGAAGGAUAGAAUCAGAAGGCGUAACAUGAGGAUCACCCAUGUAUAGAAGUGUAACGAGGAUAUGAAUUGAGCG | 11.5 | 10.2 | – | – |
| GGGCUUUGGGAGAAGGUACAUUAAAUUAGUUUAACAUGAGGAUCACCCAUGUAAGGAUAUCCCAUCUUGUAUUAUUAUACAGCC | 11 | 13.3 | – | – |
| CUCUGCCGGCAGGAUAUUAGGUUACGAUGACGUUGAGAAGGGCUGACAUGAGGAUCACCCAUGUAGGGCUCCAU | 18.8 | 24.5 | – | – |
| GGAUAGGACAGAGGAUAUACGUGGUAGAGAUACUAGCAAAAUUUCCUCACAUGAGGAUCACCCAUGUAGAAGGCUGUCCUAUCG | 532 | 19.1 | – | – |
| UUACUCAUGUAAGGAUAUGCAGCCGAAACGGCUGCAGAAGGUACUAAAAUACAUGAGGAUCACCCAUGUCUUUUUAAUUUAGAU | – | – | 75.5 | 47.6 |
| GGACGGAAAGUGAGGAUAUGCUCUACCUCGGUAGAGCAGAAGGCACAUGAGGAUCACCCAUGUGAUAACUGUUC | 19.1 | 93 | – | – |
| GGAAAUCAUGUAGGAUAUGCAUGGCGAAGCUACGCAGAAGGACAUGAGGAUCACCCAUGUUAUAGCUACCCGUUACGGUGGCAA | 131 | 119 | – | – |
| GAAUUCGCAUGAGGAUAUGCACUCAUUUCAUGUGCAGAAGGUAUAACAUUAGACAUGAGGAUCACCCAUGUAUUGGUCAUUAAC | – | – | 13.7 | 12.1 |
| AGUAAAGGCCUGAGGUGUCCGAACAUGAGGAUCACCCAUGUAGAGGAUAUAGGUGGAAGUGACUCCUAGAAGGCUACGUGUCAU | 6.18 | 8.18 | – | – |
| GUGUACGGAGGAUAUGCUGGAAUCUAGCGAAGCUAGGUUCCACAUGAGGAUCACCCAUGUAGAAGGUCGUACAC | 39.3 | 16.1 | – | – |
| CACAGGGAUUCAGGAUAUAUUAGCCGAGGCCGCGUAGAAGGGAAAUCCUGACAUGAGGAUCACCCAUGUCGACCCGCCUUCCAC | – | – | 24.2 | 25.3 |

| Sequence | apparent Kd [1] [nM] | apparent Kd [2] [nM] | apparent Kd [3] [nM] | apparent Kd [4] [nM] |
| --- | --- | --- | --- | --- |
| GCCGAACAUGAGGAUCACCCAUGUCCGGGUAGUCAAGGAUAUGGGAAGGCAAUGCCGUGGCCAGAAGGUGGCUAUC | – | – | 99.3 | 21.3 |
| CAGGUAGACUGAGGAUAUACACAAAACAGCUAGUCUAUCUAGCUGCUCACAUGAGGAUCACCCAUGUAGAAGGCAGUCUGCCUG | 18.4 | 37.8 | – | – |
| GUGGCACAUGAGGAUCACCCAUGUCAGGAUAUCGCGUGGUUUUUUGCGGCCGCGCGCGCGAGAAGGGACGUCUU | 39.2 | 38.1 | – | – |
| AUAUAUAGUGUGAGGAUAUGCUGGUCCUUGGAUCAGCAGAAGGCACAUGAGGAUCACCCAUGUAGUUUAUUUUA | 31.7 | 76.7 | – | – |
| UGUCCAUAGCAGAAGGACAUGUAUAACCAUGAAAACAUGAGGAUCACCCAUGUAGGAUAUGCUAUGGACUAAGAGCGAAAGCUC | 8.57 | 68.8 | – | – |
| CUCAUGUGAGGAUAUGUGAUCAACCUUCUAUAUAGAUGAUUACAGAAGGCACAUGAGGAUCACCCAUGUAGAUC | 23.4 | 18.3 | – | – |
| AAAGAGCGAGGAUAUACAUGAGGAUCACCCAUGUGAAGAUGCAUGGUCUGAACGUCUGGUAGAAGGCGUAUGAA | 161 | 182 | – | – |
| CUUUCCAGGUAGAAGGGAUUACUACAUGAGGAUCACCCAUGUCGAUUGAUCAGGAUAUGCCUGUCACGACGCGUGAUGCUAGAG | – | – | 322 | 66.3 |
| GCCAUCGCAUGAGGAUAUGCUCCGGUUUCCGGAGCAGAAGGCAUGUCAUAAAACAUGAGGAUCACCCAUGUAGUUAAGAUGGCA | – | – | 8.86 | 5.18 |
| AAGCGACAUGAGGAUCACCCAUGUAGCAGGGUCAGAGGAUAUUUGAGCUUGGUGAGGGUUAAAGAAGGUUGAAAUC | – | – | 25.2 | 33.1 |
| ACAUACUAUCGAGGAUAUCGGUAAGAAAAGUUACGAGAAGGCGAUUAUAAAUUUAUAUUAUUAUACAUGAGGAUCACCCAUGUA | – | – | 20.9 | 21.3 |
| CGCUCAGAGAACGAUACGAAUAGACAUGAGGAUCACCCAUGUAGAAGGACAACGGAAUAAACGUUGUAGGAUAUACAUUUAGUG | 34.3 | 90.4 | – | – |
| AAACACGGCGAACCGGCGUUCGUACAUGAGGAUCACCCAUGUCAGGAUAUCUCGAUCUUUGAAUGAGAGAAGGGACAGGAUCCU | 700 | 375 | – | – |
| UGGUACUAGGGAGGAUAUGGGAAGAUACAUGAGGAUCACCCAUGUUUAAGAAUGCCGAGAGGCAACCAGAAGGCCCUAGUACCU | – | – | 8.27 | 5.57 |
| GUCAGCUCGUGAGGAUAUACAUGUGCUGGAGACAGCACUAAAGAUUUCACAUGAGGAUCACCCAUGUAGAAGGCACGAGCUGAU | 16.4 | 37.4 | – | – |
| UGAUAGCACAGAGGAUAUGCGUUGUGUUAUCUCUACAUGAGGAUCACCCAUGUAGAAGGCUGUGCUAUCUAAGUCGGAAACGAU | 5.57 | 7.16 | – | – |
| UGGCCAAGAGGAUAUACAUGAGGAUCACCCAUGUCCAUCCUGAUGGAUAGGGCCGAGUGUAGAAGGCUUGGUCC | 32.6 | 18 | – | – |
| CUUUUGUGAGGAUAUCGGUAGUAAUACAAUAGUAUUACUACUGAGAAGGCACAUGAGGAUCACCCAUGUUCCUC | 49.2 | 305 | – | – |
| UGGAUGUAGGAGAAGGAGGACUUCAUGAGGAUCACCCAUGUGUUAGGACUUAGGAUAUUUGACAACAUGAGGAUCACCCAUGUG | – | – | 60 | 52.7 |
| GUACGUGGACAGAAGGCGACAUGAGGAUCACCCAUGUUGGCUCGGGUAUGACCAAUCCGCAUGAUUGAGGAUAUGUCUGCGGGC | 9.07 | 62.4 | – | – |
| UUGAAGUCAUCAGGAUAUAGUAUUAAAGACAUUUAUAUUUUCAAACAUGAGGAUCACCCAUGUCGCUAGAAGGGAUUAUAGAUU | 49.1 | 44.9 | – | – |
| CCGGAUAUGCAGGAUAUCGUAUCGGAAACGAUACGAGAAGGGUAUACAUGAGGAUCACCCAUGUGUCCUACCGG | 23 | 33.1 | – | – |
| AUUUCCAGAGGAUAUGCGAGGGUGUACCUCUAACAGCGCAAACAUGAGGAUCACCCAUGUAGAAGGCUGAUCAU | 56.5 | 54.8 | – | – |
| AAAAAAUGAGGAUAUACAUGAAAAAAAAAAAAAAAAAAAAAACAUGAGGAUCACCCAUGUAGAAGGCGUAAAAA | 51.2 | 41.4 | – | – |
| AACUAACAUGAGGAUCACCCAUGUCAGGAUAUGCAUCAAUCAAUCAAUCAAUCAAUCAGCAGAAGGGACACUAC | 16.8 | 19.4 | – | – |
| GGAGCUCUCAUUAACAUGAGGAUCACCCAUGUCAAAAGACAUGAGGAUAUGGAUCCUAAUUGGAUCCAGAAGGCAUGGAGCUCC | – | – | 1070 | 54.3 |
| GGAUAUAUUACAUGAGGAUCACCCAUGUCAGAAAGGGUAAUCAGAAGGUACUAUUAGAGAAAGAGUAAGGAUAUGAUUAUAUCC | – | – | 630 | 147 |
